Test results as given in article PMC5648736 (Clinical Pharmacokinetics, 2017).
Like-named read-outs stand apart in the source and are kept apart here. Marks after values point to notes of the source that are not given here.

Experiments:
[1] = format: in vivo, human; settings: for AUC∞ estimated ratio (95% CI): unadjusted ANCOVA; for C max estimated ratio (90% CI): unadjusted; for t ½: geometric mean (CV%)
[2] = Safety and tolerability of single dose semaglutide 0.5 mg; format: in vivo, human; settings: single SC 0.5 mg
How it was run: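 Single 0.5 mg subcutaneous injection into the thigh by pen. ESRD subjects were dosed 1–24 h after haemodialysis, with no dialysis for 48 h after. Monitoring covered AEs, physical exam, ECG, vital signs, plasma glucose and clinical labs (biochemistry, haematology, urinalysis). TEAEs counted from dosing day to follow-up +14 days (~5 weeks). Hypoglycaemia: major = unable to self-treat; minor = self-treated with glucose <3.1 mmol/L. Descriptive statistics.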

[3] = Safety of initial single dose semaglutide 10 µg/kg; format: in vivo, human
How it was run: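 Initial cohort received a single weight-based dose, with ESRD subjects dosed 1–24 h after haemodialysis. Safety was judged from reported AEs, serious AEs, and gastrointestinal frequency and severity. Hypoglycaemia was classed as major, minor or symptoms-only by ability to self-treat and a 3.1 mmol/L plasma glucose cut-off. This cohort was evaluated for safety only and excluded from pharmacokinetic analysis.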

[4] = cited from earlier work
[5] = ESRD vs normal, adjusted for age, sex, log(weight), single SC 0.5 mg
[6] = mild RI vs normal, adjusted for age, sex, log(weight), single SC 0.5 mg
[7] = moderate RI vs normal, adjusted for age, sex, log(weight), single SC 0.5 mg
[8] = severe RI vs normal, adjusted for age, sex, log(weight), single SC 0.5 mg
[9] = single dose 10 µg/kg, six subjects

Compound: CC[C@H](C)[C@H](NC(=O)[C@H](Cc1ccccc1)NC(=O)[C@H](CCC(=O)O)NC(=O)[C@H](CCCCNC(=O)COCCOCCNC(=O)COCCOCCNC(=O)CC[C@H](NC(=O)CCCCCCCCCCCCCCCCC(=O)O)C(=O)O)NC(=O)[C@H](C)NC(=O)[C@H](C)NC(=O)[C@H](CCC(N)=O)NC(=O)CNC(=O)[C@H](CCC(=O)O)NC(=O)[C@H](CC(C)C)NC(=O)[C@H](Cc1ccc(O)cc1)NC(=O)[C@H](CO)NC(=O)[C@H](CO)NC(=O)[C@@H](NC(=O)[C@H](CC(=O)O)NC(=O)[C@H](CO)NC(=O)[C@@H](NC(=O)[C@H](Cc1ccccc1)NC(=O)[C@@H](NC(=O)CNC(=O)[C@H](CCC(=O)O)NC(=O)C(C)(C)NC(=O)[C@@H](N)Cc1cnc[nH]1)[C@@H](C)O)[C@@H](C)O)C(C)C)C(=O)N[C@@H](C)C(=O)N[C@@H](Cc1c[nH]c2ccccc12)C(=O)N[C@@H](CC(C)C)C(=O)N[C@H](C(=O)N[C@@H](CCCNC(=N)N)C(=O)NCC(=O)N[C@@H](CCCNC(=N)N)C(=O)NCC(=O)O)C(C)C [semaglutide, Semaglutide]
- AUC48 ratio (ESRD group/normal renal function group), adjusted ([1]; 0–48 h, without hemodialysis, adjusted for age, sex, body weight, (90% CI)): 0.81
- AUC48–96 ratio (ESRD group/normal renal function group), adjusted ([1]; 48–96 h, with hemodialysis, adjusted for age, sex, body weight, (90% CI)): 0.93
- effect of hemodialysis on pharmacokinetics ([1]; ESRD group, AUC48 vs AUC48–96 ratios): hemodialysis did not appear to affect the pharmacokinetics
- AUC∞ estimated ratio (95% CI) ([1]; ESRD vs normal renal function, single SC 0.5 mg): 0.99 (0.82–1.19)
- AUC∞ estimated ratio (95% CI), adjusted analysis [1, 5]: 1.10 (0.94–1.28)
- C max estimated ratio (90% CI), adjusted analysis [1, 5]: 0.82 (0.66–1.01)
- C max estimated ratio (90% CI) ([1]; ESRD vs normal, single SC 0.5 mg): 0.72 (0.57–0.91)
- t ½ ([1]; ESRD, single SC 0.5 mg, n=9): 243 (19)^b h
- C max lower in subjects with RI than in subjects with normal renal function ([1]; all RI groups, adjusted for age, sex, log(weight), single SC 0.5 mg): 10–20%
- AUC∞ estimated ratio (95% CI) ([1]; mild RI vs normal renal function, single SC 0.5 mg): 1.01 (0.83–1.21)
- AUC∞ estimated ratio (95% CI), adjusted analysis [1, 6]: 0.99 (0.85–1.16)
- C max estimated ratio (90% CI), adjusted analysis [1, 6]: 0.90 (0.73–1.11)
- C max estimated ratio (90% CI) ([1]; mild RI vs normal, single SC 0.5 mg): 0.95 (0.76–1.20)
- t ½ ([1]; mild RI, single SC 0.5 mg, n=9): 169 (14)^b h
- mean C max across the other groups ([1]; mild, moderate and severe RI groups, single SC 0.5 mg): 9.0 to 9.8 nM
- AUC∞ estimated ratio (95% CI) ([1]; moderate RI vs normal renal function, single SC 0.5 mg): 1.15 (0.96–1.38)
- AUC∞ estimated ratio (95% CI), adjusted analysis [1, 7]: 1.07 (0.91–1.27)
- C max estimated ratio (90% CI), adjusted analysis [1, 7]: 0.79 (0.64–0.99)
- C max estimated ratio (90% CI) ([1]; moderate RI vs normal, single SC 0.5 mg): 0.88 (0.70–1.10)
- t ½ ([1]; moderate RI, single SC 0.5 mg, n=10): 201 (14)^c h
- t max range across the groups ([1]; range of group medians, single SC 0.5 mg): 24 to 51 h
- AUC∞ estimated ratio (95% CI) ([1]; severe RI vs normal renal function, single SC 0.5 mg): 1.22 (1.02–1.47)
- AUC∞ estimated ratio (95% CI), adjusted analysis [1, 8]: 1.13 (0.97–1.32)
- C max estimated ratio (90% CI), adjusted analysis [1, 8]: 0.86 (0.70–1.06)
- C max estimated ratio (90% CI) ([1]; severe RI vs normal, single SC 0.5 mg): 0.95 (0.75–1.19)
- increase in exposure ([1]; subjects with CLCR 10 mL/min versus CLCR 90 mL/min, from slope −0.06): 14%
- vital signs, electrocardiogram, physical examinations, clinical laboratory assessments ([2]; all groups): No clinically significant values or appreciable changes
- serious or severe TEAEs ([2]; all groups, n=56): none were serious or severe
- minor hypoglycemia ([2]; moderate RI and ESRD groups): one subject with moderate RI and one with ESRD experienced minor hypoglycemia
- symptoms-only hypoglycemia ([2]; moderate RI group): two subjects in the moderate RI group experienced symptoms-only hypoglycemia
- major hypoglycemic events ([2]; one subject with severe RI without type 2 diabetes): two major hypoglycemic events
- tolerability as starting dose ([3]; single dose 10 µg/kg (0.7–1.2 mg), six subjects (three severe RI, three ESRD)): not considered a tolerable starting dose
- minor or symptoms-only hypoglycemia [3, 9]: three experienced minor or symptoms-only hypoglycemia
- significant nausea and/or vomiting [3, 9]: five experienced significant nausea and/or vomiting
- t ½ in humans [4]: approximately 1 week
